# Sampled rows, rich in hits. Any-hit rate of the full collection: about 2.7%.
# ABCG2 inh: blocks JC-1 efflux by human ABCG2 transporter; Q9UNQ0; IgMXP3 cells, flow cytometry; inhibition, % at 6.6 µM; 190,000 compounds, 0.1% hits; AID 1325;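 active means inhibition above 80%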;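 further: 0% = DMSO and 100% = nicardipine control wells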
#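 Test system: ABCG2 IgMXP3 and barcoded ABCB1 CCRF-Adr cell mix; Schedule: cells with compound and JC-1, 10 min at 25 °C, rotating, no wash; Technique: flow cytometry of retained JC-1 fluorescence; Measure: % inhibition of efflux relative to nicardipine and DMSO; Controls: nicardipine high and DMSO low controls.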
# DTT redox prof: compounds producing H2O2 with reducing agent – biochemical, NIH compound library profiling, artefact control for MLSCN library redox annotation, primary screen. DTT-dependent redox cycling H2O2, phenol red/HRP absorbance; 100% = 100 µM peroxide control, 0% = buffer. activation, % at 10 µM. 200,000 compounds, 0.03% hits. AID 878;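 active means activation of at least 50% relative to the plate's high and low controls in the primary single-dose screen; inactive means activation below 50%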;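 further: compound incubated with DTT at 0.8 mM final as the reducing agent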
# ABCB1 block: human ABCB1 inhibition, ABCG2 as counter-screen; inhibition, % at 6.6 µM; 190,000 compounds, 0.067% hits; AID 1326; CCRF-Adr cells, JC-1 efflux, flow cytometry; P08183; in the data active means inhibition above about 40%;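 further: 0% = vehicle and 100% = reference inhibitor; higher value means more JC-1 retained so stronger ABCB1 efflux block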
# FLuc act counter: affects firefly luciferase, flagging false hits in luciferase stimulation screens; P08659; ATPlite luciferase biochemical, luminescence, 10 min; 0 = ATP-free wells, 1 = DMSO control; activation factor at 10 µM; 200,000 tested, under 10 active; AID 1027;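 active means luciferase activation factor, scaled between plate controls, of at least 2 with compound at 10 µM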
# Target sequence (P08659 whole entry, looked up): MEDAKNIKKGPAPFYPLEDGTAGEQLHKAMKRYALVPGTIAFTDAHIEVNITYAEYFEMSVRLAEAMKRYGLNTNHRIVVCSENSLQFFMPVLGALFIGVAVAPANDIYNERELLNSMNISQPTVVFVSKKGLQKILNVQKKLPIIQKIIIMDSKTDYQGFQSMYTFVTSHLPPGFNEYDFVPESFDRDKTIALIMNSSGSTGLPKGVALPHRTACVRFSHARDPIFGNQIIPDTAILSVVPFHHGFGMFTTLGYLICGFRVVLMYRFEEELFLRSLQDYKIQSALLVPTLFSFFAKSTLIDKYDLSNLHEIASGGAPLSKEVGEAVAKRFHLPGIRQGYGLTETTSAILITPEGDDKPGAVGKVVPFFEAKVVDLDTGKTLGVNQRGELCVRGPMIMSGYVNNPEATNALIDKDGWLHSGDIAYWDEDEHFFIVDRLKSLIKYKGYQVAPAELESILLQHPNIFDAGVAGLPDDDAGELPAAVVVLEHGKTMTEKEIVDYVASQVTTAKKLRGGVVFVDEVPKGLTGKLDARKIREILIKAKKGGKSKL
#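 Material: luciferase plus luciferin reagent, cell-free. Medium: PBS buffer for ATP. Also added: ATP substrate, dispensed from a 10.24 µM working solution in PBS. Doses: test compounds dosed from 2 mM stocks in 100% DMSO. Incubation: 10 min post-reagent at room temperature. Technique: light output (luminescence). Read-out basis: luminescence gain marking luciferase activators.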
# Measles CPE: protection of cells from measles virus | 140,000 compounds, 1.5% hits | protection (pct of control), % at 4 µM | Measles virus-infected cells, CPE protection, absorbance | AID 841; in the data active means protection mostly above about 24%, no sharp cut-off; inactive means mostly below about 26%
# FLuc inh counter: counter-screen for luciferase assay inhibitors: firefly luciferase inhibition | ATPLite firefly luciferase biochemical luminescence, 10 min | 200,000 compounds, 1.5% hits | inhibition, % at 10 µM | P08659 | AID 1006;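 active means inhibition above about 50% when tested at 10 µM, limit read from the data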
# The depositor's hits bear a star; x = not tested or not shown.
SMILES,ABCG2 inh,DTT redox prof,ABCB1 block,FLuc act counter,Measles CPE,FLuc inh counter
Cc1ccc(-n2cc(C(=O)O)c(=O)cc2C)c(C)c1,8,-1,3,1,x,0
O=C(CN(Cc1ccccc1)S(=O)(=O)c1ccccc1)N1CCOCC1,8,0,1,1.1,38*,-7
Clc1cccc(-c2nc(-c3ccccn3)no2)c1,5,0,1,0.1,3,93*
CN(C)c1cccc(C(=O)N/N=C/c2ccccc2F)c1,2,0,0,0,x,95*
O=Cc1c(-c2ccc(F)cc2)nc2ccccn12,3,0,1,1,x,3
Cc1cc(C(=O)Nc2sc3c(c2C#N)CCC3)no1,-1,1,0,0.3,4,66*
CCNc1nc(NC(C)(C)C)nc(Oc2ccc(=O)n(-c3ccccc3)n2)n1,10,0,1,1.1,x,-6
CS(=O)(=O)Nc1ccc(S(=O)(=O)N2CCCC2)cc1,1,1,0,1.1,x,-7
COc1ccc(CCN2C(=O)CC(C(N)=O)SC2=Nc2ccccc2)cc1OC (configuration not stated),5,-1,0,1,13,-4
CSc1nnc(-c2ccc(Cl)cc2Cl)o1,6,-3,1,0.8,89*,21
CCc1c(O)cc(=O)n(-c2ccccc2)c1-c1ccccc1,-1,0,0,1,26*,-2
CN1CSC2=C(C#N)C(c3cccc(OCc4ccccc4)c3)CC(=O)N2C1 (configuration not stated),-2,-1,-1,1.1,63*,-6
O=c1c2c(nc3n1CCCCC3)sc1c(O)c(Br)ccc12,10,0,0,0.2,2,81*
CCOc1ccc(C(=S)N2CCCC2)cc1OC,2,0,0,1.1,10,-8
Cc1ccccc1Nc1nc(N)c2ccccc2n1,0,-2,0,0.1,x,87*
OC1(c2ccccc2F)CCN(Cc2nnc(-c3ccccc3)o2)CC1,2,3,0,1,81*,-1
COc1ccc(N2C(=O)CC(N3CCC(O)(c4ccc(Cl)cc4)CC3)C2=O)cc1 (configuration not stated),2,0,0,1.1,26*,-8
CCCC(=O)Nc1ccc2oc(-c3ccncc3)nc2c1,2,2,0,1,37*,1
O=C(CC(Nc1ccccc1Cl)C(=O)O)c1ccccc1 (configuration not stated),0,0,0,0.8,x,19
CN(C)c1ccc(/C=N\NC(=O)c2csnn2)cc1,-1,-4,0,0.4,12,60*
COC(=O)c1cc(C(=O)Nc2nnc(C3CC3)s2)cc([N+](=O)[O-])c1,-8,0,0,1,12,-2
COc1ccc(OCC(O)CN2CCN(c3ncccn3)CC2)cc1 (configuration not stated),-2,0,0,1,5,0
COc1ccc(/C(N)=N/OC(=O)c2ccc3c(c2)OCO3)cc1OC,1,-4,0,0.4,1,62*
COC(=O)c1cn[nH]c1NC(=S)Nc1ccc(Cl)c(Cl)c1,7,0,0,0.8,8,25
CCOC(=O)c1c(NC(=O)COC(=O)c2nc(Cl)ccc2Cl)sc2c1CCC2,16,0,1,1,21,2
SMILES,ABCG2 inh,DTT redox prof,ABCB1 block,FLuc act counter,Measles CPE,FLuc inh counter
O=C(N/N=C/c1ccc(OC(=O)c2ccco2)cc1)c1ccccn1,2,-1,1,0.5,x,52*
O=C1C(C=NCc2cccnc2)=C(O)c2ccccc21,1,-1,0,0.3,5,68*
CN(C)c1ccc(CNC23CC4CC(CC(C4)C2)C3)cc1,x,-7,x,x,x,x
O=C1/C(=C/c2ccc(O)cc2)CCc2ccc([N+](=O)[O-])cc21,10,0,1,1.1,3,-6
CCCCc1ccc(NC(=S)NCc2cccnc2)cc1,6,0,2,1,11,-2
Nc1cccc(-c2cn3cc(C(F)(F)F)cc(Cl)c3n2)c1,-2,0,-1,0.3,4,68*
Cn1cccc1C(=O)C(=O)Nc1cc(Cl)cc(Cl)c1,3,-5,0,1,15,0
CCCOC(=O)C(C)n1cnc2sc(C)c(C)c2c1=O (configuration not stated),13,0,2,1,2,-4
Oc1ccc(-c2csc(NCc3ccco3)n2)cc1,2,-3,0,0.8,9,15
COc1ccc(/C=C/C(=O)Nc2ccccc2C(=O)O)cc1OC,0,1,0,0.5,14,54*
O=C(NC(Cc1c[nH]c2ccccc12)C(=O)Nc1ccc(OC(F)(F)F)cc1)c1cccs1 (configuration not stated),23,0,3,1,52*,-4
O=C(COC(=O)C1CCN(S(=O)(=O)c2ccc3c(c2)OCCO3)CC1)Nc1cccc2ccccc12,17,0,0,1,9,0
Nc1[nH]nc2nc3ccccc3cc12,0,-1,-1,0.9,x,6
CCCN1C=CC(=C/C=C(\C#N)C(=O)OCC)C=C1,15,2,0,0.4,4,58*
CC(=O)Nc1cccc(-c2csc(NCc3ccco3)n2)c1,-1,0,-2,1,27*,-2
N/C(=N\OC(=O)c1ccc(Cl)c(Cl)c1)c1cccnc1,5,0,0,0.5,4,46
Cc1ccsc1C(=O)N1CCC(N2CCC(C(=O)NCC3CCCO3)CC2)CC1 (configuration not stated),1,0,0,1,x,-3
NC1=NC(=O)/C(=C/c2cccs2)S1,3,-3,1,0.9,32,11
COc1ccc(CCNC(=O)CC2SC(=NCCC(C)C)NC2=O)cc1OC (configuration not stated),-1,0,0,1,3,-4
COc1ncccc1-c1nnn(-c2ccc(C)cc2)n1,2,1,0,0.3,x,66*
C=CCOn1c(=O)c(-c2cc3ccccc3o2)[n+]([O-])c2ccccc21,68,0,0,0.8,3,23
Cn1c(CNS(=O)(=O)c2ccc(F)cc2)n[nH]c1=S,0,2,0,1.1,43*,-5
